Test results as given in ChEMBL document CHEMBL1146454, “Antifungal 3-butylisocoumarins from Asteraceae-Anthemideae” (J Nat Prod, 2004).
In brackets after ≈: the same amount, converted by molar mass. Activity calls are given as the source filed them. The calls are words filed in the database; no cut-off is given here.

Columns and labels:
Cladosporium herbarum = test: Antifungal activity against Cladosporium herbarum assessed as inhibition zone in mycelial layer assessed per spot by TLC bioautography assay; assay type: functional
How it was run: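 TLC bioautography with Cladosporium herbarum strain VIAM-MA1511 as the mycelial layer. Compounds were applied as a dilution series from 100 to 25 μg/spot, and plates were held 3 days. The MIC was the first amount in the series that gave a homogeneous inhibition zone in the mycelial layer.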

Pyricularia grisea = test: Antifungal activity against Pyricularia grisea assessed as inhibition of germ-tube development by microdilution method; assay type: functional, organism-based
How it was run: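 Pyricularia grisea isolate from infected rice leaves (Thailand), tested in 4% malt extract broth by microdilution. Stock in acetone/malt extract emulsified with 0.2% Tween 80, diluted 2-fold; final range 200–0.78 μg/mL. Inoculum 10⁴ CFU conidia per well. Incubated 16 h at room temperature, stopped with lactophenol blue. Germ-tube size measured by pixel counts of 10 conidia per well. EC50/EC90 by probit; MIC is the first concentration giving total inhibition.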

| SMILES | MIC (Cladosporium herbarum) | Activity (Pyricularia grisea) | EC50 (Pyricularia grisea) | MIC (Pyricularia grisea) | EC90 (Pyricularia grisea) | Activity (Cladosporium herbarum) |
| --- | --- | --- | --- | --- | --- | --- |
| CCC(Br)C(Br)c1cc2ccccc2c(=O)o1 (centres undefined) | 100 µg |  |  |  |  |  |
| CC[C@H](Cc1cc2ccccc2c(=O)o1)OC | >100 µg | inactive |  |  |  |  |
| CCCC(Br)(Br)c1cc2ccccc2c(=O)o1 | 50 µg |  | 22 µg/mL (≈ 61.1 µM) | > 200 µg/mL |  |  |
| CN(CC[C@H](N)CC(=O)N[C@H]1C=C[C@H](n2ccc(N)nc2=O)O[C@@H]1C(=O)O)C(=N)N [BLASTICIDIN_S] |  |  | 13 µg/mL (≈ 30.8 µM) | > 200 µg/mL |  |  |
| CC[C@@H]1O[C@H]1c1cc2ccccc2c(=O)o1 | 25 µg |  | 93 µg/mL (≈ 430 µM) | > 200 µg/mL |  |  |
| CC/C=C/c1cc2ccccc2c(=O)o1 | 100 µg |  | 11 µg/mL (≈ 54.9 µM) | 25 µg/mL (≈ 125 µM) | 19 µg/mL (≈ 94.9 µM) |  |
| CCC#Cc1cc2ccccc2c(=O)o1 [CORFIN] | >100 µg |  | 3 µg/mL (≈ 15.1 µM) | 100 µg/mL (≈ 504 µM) | 99 µg/mL (≈ 499 µM) |  |
| CC[C@H]1O[C@@H]1c1cc2ccccc2c(=O)o1 (racemic) | 50 µg | inactive |  |  |  |  |
| COC1=CC(=O)C[C@@H](C)[C@]12Oc1c(Cl)c(OC)cc(OC)c1C2=O [GRISEOFULVIN] |  |  | 4 µg/mL (≈ 11.3 µM) | > 200 µg/mL |  |  |
| CC/C=C(\Br)c1cc2ccccc2c(=O)o1 | <25 µg |  | 2 µg/mL (≈ 7.17 µM) | 12 µg/mL (≈ 43 µM) | 9 µg/mL (≈ 32.2 µM) |  |
| CCCCNC(=O)n1c(NC(=O)OC)nc2ccccc21 [BENOMYL] | <25 µg |  | 0.06 µg/mL (≈ 0.207 µM) | 200 µg/mL (≈ 689 µM) |  |  |
| CC#CCc1cc2ccccc2c(=O)o1 [CAPILLARIN] |  |  | 37 µg/mL (≈ 187 µM) | 100 µg/mL (≈ 504 µM) | 92 µg/mL (≈ 464 µM) | inactive |
| CC(=O)/C=C/c1cc2ccccc2c(=O)o1 | <25 µg |  | 5 µg/mL (≈ 23.3 µM) | 25 µg/mL (≈ 117 µM) | 21 µg/mL (≈ 98 µM) |  |
| C[C@@H](O)/C=C/c1cc2ccccc2c(=O)o1 | 100 µg |  | 140 µg/mL (≈ 647 µM) | > 200 µg/mL | 292 µg/mL (≈ 1350 µM) |  |
| CC[C@@H](O)[C@H](O)c1cc2ccccc2c(=O)o1 (relative stereo) |  | inactive |  |  |  |  |
| CC[C@H](O)[C@H](O)c1cc2ccccc2c(=O)o1 (relative stereo) |  | inactive |  |  |  |  |
| COc1cc(O)c2c(c1)C[C@@H](C)OC2=O | 25 µg |  | 47 µg/mL (≈ 226 µM) | 200 µg/mL (≈ 961 µM) | 106 µg/mL (≈ 509 µM) |  |
| CCCC(Br)c1cc2ccccc2c(=O)o1 (centres undefined) | 25 µg |  | 35 µg/mL (≈ 124 µM) | 100 µg/mL (≈ 356 µM) | 96 µg/mL (≈ 341 µM) |  |
| CCCCc1cc2ccccc2c(=O)o1 [DIHYDROARTEMIDIN] | 100 µg |  | 10 µg/mL (≈ 49.4 µM) | 50 µg/mL (≈ 247 µM) | 40 µg/mL (≈ 198 µM) |  |
| CO/N=C(/C(=O)OC)c1ccccc1COc1ccccc1C [KRESOXIM-METHYL] |  |  | 0.003 µg/mL (≈ 0.00957 µM) | > 200 µg/mL |  |  |
| CC(O)C#Cc1cc2ccccc2c(=O)o1 (centres undefined) | 100 µg |  | 0.9 µg/mL (≈ 4.2 µM) | 50 µg/mL (≈ 233 µM) |  |  |
| CC/C=C/c1cc2cccc(O)c2c(=O)o1 | >100 µg |  | 4 µg/mL (≈ 18.5 µM) | 25 µg/mL (≈ 116 µM) | 19 µg/mL (≈ 87.9 µM) |  |
| CC#CCc1cc2cccc(O)c2c(=O)o1 |  |  | 2 µg/mL (≈ 9.34 µM) | 100 µg/mL (≈ 467 µM) | 102 µg/mL (≈ 476 µM) | inactive |
| O=c1occc2ccccc12 [ISOCOUMARIN] |  |  | 83 µg/mL (≈ 568 µM) | > 200 µg/mL |  |  |
| CC(C)CC(=O)OCC#CCc1cc2ccccc2c(=O)o1 [CAPILLARIN ISOVALERATE] |  |  | 5 µg/mL (≈ 16.8 µM) | 25 µg/mL (≈ 83.8 µM) | 13 µg/mL (≈ 43.6 µM) | inactive |
| CC/C=C/c1cc2c(O)cccc2c(=O)o1 [ARTEMIDINOL] | >100 µg |  | 12 µg/mL (≈ 55.5 µM) | 50 µg/mL (≈ 231 µM) | 32 µg/mL (≈ 148 µM) |  |
| CC[C@H](O)Cc1cc2ccccc2c(=O)o1 | 100 µg |  | 25 µg/mL (≈ 115 µM) | > 200 µg/mL |  |  |
| CC(=O)OC(C)/C=C/c1cc2ccccc2c(=O)o1 (centres undefined) | 50 µg |  | 8 µg/mL (≈ 31 µM) | 50 µg/mL (≈ 194 µM) | 30 µg/mL (≈ 116 µM) |  |
| CCCC(O)c1cc2ccccc2c(=O)o1 (centres undefined) | 100 µg |  | 37 µg/mL (≈ 170 µM) | 100 µg/mL (≈ 458 µM) | 83 µg/mL (≈ 380 µM) |  |
| C=C/C=C/c1cc2ccccc2c(=O)o1 | 25 µg |  | 14 µg/mL (≈ 70.6 µM) | 50 µg/mL (≈ 252 µM) | 45 µg/mL (≈ 227 µM) |  |
